Laboratory results: ChEMBL document CHEMBL4138318, “Discovery of 5-Cyano-6-phenylpyrimidin Derivatives Containing an Acylurea Moiety as Orally Bioavailable Reversal Agents against P-Glycoprotein-Mediated Mutidrug Resistance” (J Med Chem, 2018)
The source made the active and inactive calls. No cut-off for these calls is given here.

Tests used:
SW620/AD300 [1] = assay: Effect on ABCB1 expression in human SW620/AD300 cells up to 4 uM after 48 hrs by Western blot analysis; assay type: functional, cell-based
Outline: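 SW620/AD300 cells exposed to compound at 0, 1, 2 or 4 µM for 48 h, lysed, ultracentrifuged, protein quantified by BCA; equal protein run on SDS-PAGE, wet-transferred to nitrocellulose, primary antibody overnight at 4℃, secondary 2 h at room temperature, enhanced chemiluminescence detection; GAPDH as loading control.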

SW-620 [2] = assay: Inhibition of [3H]-paclitaxel efflux in human SW620 cells up to 4 uM preincubated for 4 hrs followed by [3H]-paclitaxel addition for 2 hrs measured after 120 mins by liquid scintillation counting method; assay type: functional, cell-based
Outline: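 After 2 h loading with 0.1 µM [3H]-paclitaxel (following 4 h compound pre-exposure), SW620 or SW620/AD300 cells moved to label-free medium for a 2 h efflux phase; samples taken at 0, 30, 60 and 120 min and radioactivity counted by liquid scintillation. Three independent assays, mean ± SD.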

[3] = target: T1, ATP-dependent translocase ABCB1 (Homo sapiens, UniProt P08183); assay: Stimulation of human ABCB1 ATPase activity expressed in high-five insect cell membrane vesicles assessed as compound concentration required for 50% stimulation by colorimetric analysis; details: read-out: Activity
Outline: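 Vanadate-sensitive ABCB1 ATPase activity in High Five insect cell membrane vesicles, measured with a commercial ATPase kit under a modified protocol; compound tested across 0-40 µM; maximal fold stimulation and concentration giving 50% stimulation derived.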

[4] = target: T1, ATP-dependent translocase ABCB1; assay: Binding affinity to ABCB1 in human SW620/AD300 cells assessed as thermal stabilization preincubated for 30 mins followed by incubation at 40 to 61 degC for 3 mins by CETSA; assay type: cell-based; details: 0.05 h
Outline: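 SW620/AD300 cells lysed by three liquid-nitrogen freeze-thaw cycles; ultracentrifuged supernatant split into compound-treated and solvent-control portions, incubated 30 min at 37℃, aliquoted and heated 3 min at 40, 43, 46, 49, 52, 55, 58 or 61℃; remaining ABCB1 or ABCC1 detected by western blotting.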

[5] = target: T2, Multidrug resistance-associated protein 1 (Homo sapiens, UniProt P33527); assay: Inhibition of ABCC1 in human KB-CV60 cells assessed as potentiation of vincristine-induced cytotoxicity by measuring fold reduction in vincristine IC50 at 1 uM preincubated for 4 hrs followed by vincristine addition measured after 72 hrs by MTT assay; assay type: cell-based
Outline: (§1)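 KB-CV60 and HEK293/ABCC1 cells (transfected line kept in 2 mg/mL G418) given graded vincristine with or without modulator for 72 h; MK571 25 µM reference; viability by MTT read at 490 nm. IC50 from three independent repeats, mean ± SD; reversal fold = vincristine IC50 ratio without/with modulator.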

[6] = target: T2, Multidrug resistance-associated protein 1; assay: Inhibition of ABCC1 (unknown origin) expressed in HEK293 cells assessed as potentiation of vincristine-induced cytotoxicity by measuring fold reduction in vincristine IC50 at 1 uM preincubated for 4 hrs followed by vincristine addition measured after 72 hrs by MTT assay; assay type: cell-based; outline: as §1
SW620/AD300 [7] = assay: Antitumor activity against ABCB1 overexpressing human SW620/AD300 cells xenografted in BALB/c nude mouse assessed as reduction in tumor volume at 20 mg/kg/day, po measured after 21 days; assay type: functional, organism-based
Outline: (§2)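 Female BALB/c nude mice (18-20 g, 5-6 weeks) bearing SW620/AD300 xenografts; grouping once tumours reached 100 mm3: saline vehicle […] ip, paclitaxel 5 mg/kg every 3 days ip, test agent 20 mg/kg/day orally, or the combination. Body weight and tumour volume recorded every 2 days over 21 days; tumours excised and weighed at end.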

SW620/AD300 [8] = assay: Antitumor activity against ABCB1 overexpressing human SW620/AD300 cells xenografted in BALB/c nude mouse assessed as reduction in tumor volume at 20 mg/kg/day, po cotreated with 5 mg/kg, ip paclitaxel measured after 21 days; assay type: functional, organism-based; outline: as §2
SW-620 [9] = assay: Inhibition of rhodamine 123 efflux in human SW620 cells up to 4 uM preincubated for 4 hrs followed by 30 mins incubation in Rho-123 containing medium and subsequent incubation in Rho-123 free medium up to 120 mins by flow cytometry; assay type: functional, cell-based
Outline: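 Cells loaded with rhodamine 123 as in the accumulation assay (4 h compound pre-exposure, 1 µg/mL dye 30 min, 37℃), then kept in dye-free medium with or without reversal agent for 30, 60, 90 or 120 min at 37℃; intracellular fluorescence read by flow cytometry at 488/530 nm. Three independent experiments.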

T2 sequence (P33527 whole entry): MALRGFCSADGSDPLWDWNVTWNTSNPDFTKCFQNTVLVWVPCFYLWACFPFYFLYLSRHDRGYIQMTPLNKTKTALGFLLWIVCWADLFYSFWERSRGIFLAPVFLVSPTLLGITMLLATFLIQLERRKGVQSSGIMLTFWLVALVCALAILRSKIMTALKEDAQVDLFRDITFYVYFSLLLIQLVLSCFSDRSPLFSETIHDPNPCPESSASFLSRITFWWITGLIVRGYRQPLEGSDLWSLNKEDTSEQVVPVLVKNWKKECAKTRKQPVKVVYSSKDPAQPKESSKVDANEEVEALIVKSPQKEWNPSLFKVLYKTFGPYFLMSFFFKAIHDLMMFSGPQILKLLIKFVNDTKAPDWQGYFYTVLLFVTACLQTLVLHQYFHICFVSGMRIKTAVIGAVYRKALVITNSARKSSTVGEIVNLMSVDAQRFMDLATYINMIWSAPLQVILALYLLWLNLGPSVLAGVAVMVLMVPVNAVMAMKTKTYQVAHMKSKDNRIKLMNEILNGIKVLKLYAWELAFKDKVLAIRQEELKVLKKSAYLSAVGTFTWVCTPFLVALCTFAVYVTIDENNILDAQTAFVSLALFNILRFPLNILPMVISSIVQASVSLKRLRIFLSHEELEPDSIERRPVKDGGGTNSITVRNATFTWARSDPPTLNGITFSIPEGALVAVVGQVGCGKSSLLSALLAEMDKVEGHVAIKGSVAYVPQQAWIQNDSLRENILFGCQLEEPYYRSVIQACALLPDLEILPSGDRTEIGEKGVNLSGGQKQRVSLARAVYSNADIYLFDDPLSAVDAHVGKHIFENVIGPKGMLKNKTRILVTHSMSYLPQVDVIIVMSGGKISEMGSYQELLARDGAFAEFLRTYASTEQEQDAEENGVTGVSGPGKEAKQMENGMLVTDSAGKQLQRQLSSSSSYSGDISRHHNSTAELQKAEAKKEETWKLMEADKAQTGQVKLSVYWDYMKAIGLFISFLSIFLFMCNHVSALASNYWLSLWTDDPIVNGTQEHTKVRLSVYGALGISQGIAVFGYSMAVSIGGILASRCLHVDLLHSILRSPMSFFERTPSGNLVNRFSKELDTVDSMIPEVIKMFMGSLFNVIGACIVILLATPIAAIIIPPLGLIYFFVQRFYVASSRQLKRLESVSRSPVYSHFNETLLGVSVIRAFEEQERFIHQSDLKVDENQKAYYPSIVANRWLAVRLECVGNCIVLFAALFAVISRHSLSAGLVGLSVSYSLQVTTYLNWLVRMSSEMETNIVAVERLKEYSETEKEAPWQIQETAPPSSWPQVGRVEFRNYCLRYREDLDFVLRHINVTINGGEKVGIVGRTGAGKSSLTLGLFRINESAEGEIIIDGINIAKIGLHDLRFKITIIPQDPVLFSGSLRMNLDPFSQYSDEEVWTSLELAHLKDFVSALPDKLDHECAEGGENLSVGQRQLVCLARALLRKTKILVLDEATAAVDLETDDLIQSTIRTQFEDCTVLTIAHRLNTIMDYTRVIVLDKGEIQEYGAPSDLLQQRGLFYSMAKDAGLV
T1 sequence (P08183 whole entry): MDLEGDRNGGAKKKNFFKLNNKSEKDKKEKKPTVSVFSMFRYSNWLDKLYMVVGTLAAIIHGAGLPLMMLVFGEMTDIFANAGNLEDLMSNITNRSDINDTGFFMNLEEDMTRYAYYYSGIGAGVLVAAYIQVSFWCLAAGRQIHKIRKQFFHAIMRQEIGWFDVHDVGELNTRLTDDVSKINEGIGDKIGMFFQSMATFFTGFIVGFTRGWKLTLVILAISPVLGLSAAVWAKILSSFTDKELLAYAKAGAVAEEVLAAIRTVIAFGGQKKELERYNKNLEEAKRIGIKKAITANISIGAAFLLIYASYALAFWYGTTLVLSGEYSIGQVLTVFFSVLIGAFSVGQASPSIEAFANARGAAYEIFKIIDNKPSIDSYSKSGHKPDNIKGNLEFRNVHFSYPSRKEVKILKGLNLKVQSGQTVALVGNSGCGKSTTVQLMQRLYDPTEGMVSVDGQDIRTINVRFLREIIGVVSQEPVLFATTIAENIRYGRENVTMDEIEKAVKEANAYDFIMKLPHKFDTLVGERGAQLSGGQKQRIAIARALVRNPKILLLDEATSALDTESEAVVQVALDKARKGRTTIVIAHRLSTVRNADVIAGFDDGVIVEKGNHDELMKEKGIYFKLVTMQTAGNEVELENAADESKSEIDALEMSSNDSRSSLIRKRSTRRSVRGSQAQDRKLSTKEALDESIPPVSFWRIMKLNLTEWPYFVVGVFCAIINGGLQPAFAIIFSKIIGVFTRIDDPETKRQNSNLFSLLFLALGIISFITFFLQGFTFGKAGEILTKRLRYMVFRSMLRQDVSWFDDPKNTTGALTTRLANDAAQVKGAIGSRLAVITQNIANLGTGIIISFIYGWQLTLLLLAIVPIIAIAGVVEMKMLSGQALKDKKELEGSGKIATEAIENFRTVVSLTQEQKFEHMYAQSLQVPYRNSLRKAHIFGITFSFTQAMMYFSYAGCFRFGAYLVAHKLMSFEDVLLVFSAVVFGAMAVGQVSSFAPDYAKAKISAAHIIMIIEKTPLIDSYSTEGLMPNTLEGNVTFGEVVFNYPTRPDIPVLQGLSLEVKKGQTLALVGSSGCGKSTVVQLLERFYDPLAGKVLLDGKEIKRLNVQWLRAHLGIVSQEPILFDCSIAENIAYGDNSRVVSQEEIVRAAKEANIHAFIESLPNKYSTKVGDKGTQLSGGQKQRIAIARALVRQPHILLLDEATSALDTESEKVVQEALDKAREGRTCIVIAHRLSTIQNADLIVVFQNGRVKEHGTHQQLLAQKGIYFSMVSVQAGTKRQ

`COc1cc(-c2nc(SCC(=O)NC(=O)Nc3ccccn3)nc(Nc3cccc(Cl)c3)c2C#N)cc(OC)c1OC` was tested, and the Activity (SW620/AD300 [1]) was “inactive”, the inhibition (SW-620 [2]) was “inactive” and the EC50 [3] was 970 nM. The Activity [4] was “Active”, the “fold change (FC)” value [5] was 1.13 and the “fold change (FC)” value [6] was 1.14. For the same compound, the Activity (SW620/AD300 [7]) was “inactive”, the Activity (SW620/AD300 [8]) was “Active” and the inhibition (SW-620 [9]) was “inactive”.
